The values that follow come from ChEMBL document CHEMBL1275329, “Fruitful adrenergic α(2C)-agonism/α(2A)-antagonism combination to prevent and contrast morphine tolerance and dependence” (J Med Chem, 2010).

In series [1] the target is T1, Alpha-2B adrenergic receptor (Homo sapiens, UniProt P18089).
T1 sequence (P18089 whole entry): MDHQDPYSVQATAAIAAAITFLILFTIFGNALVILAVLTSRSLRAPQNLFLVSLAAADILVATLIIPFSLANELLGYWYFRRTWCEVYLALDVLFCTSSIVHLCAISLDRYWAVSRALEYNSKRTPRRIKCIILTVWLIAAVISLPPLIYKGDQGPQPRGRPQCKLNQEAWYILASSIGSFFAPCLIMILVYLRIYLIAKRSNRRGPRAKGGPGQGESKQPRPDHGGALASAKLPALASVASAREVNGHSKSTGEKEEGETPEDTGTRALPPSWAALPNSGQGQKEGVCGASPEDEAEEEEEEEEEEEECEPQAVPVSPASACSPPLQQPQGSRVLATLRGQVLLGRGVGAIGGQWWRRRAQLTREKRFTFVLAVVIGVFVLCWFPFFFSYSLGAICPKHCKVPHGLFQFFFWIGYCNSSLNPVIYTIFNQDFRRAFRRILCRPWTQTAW
Description: Agonist activity at human alpha2B adrenoceptor expressed in CHO cells assessed as induction of extracellular acidification by microphysiometry.

The target of series [2] is T1, Alpha-2B adrenergic receptor. Description: Displacement of [3H]RX821002 from human alpha2B adrenoceptor expressed in CHO cells. The series is classed as cell-based. In outline: (§1)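 Buffer was Tris-Mg (50 mM Tris-HCl, 0.5 mM MgCl2, pH 7.5), competitor 10^-9 to 10^-4 M, 30 min at room temperature. Bound ligand was filtered and counted. Ki by nonlinear one- or two-site fit, reported as pKi.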

The target of series [3] is T2, Alpha-2C adrenergic receptor (Homo sapiens, UniProt P18825).
T2 sequence (P18825 whole entry): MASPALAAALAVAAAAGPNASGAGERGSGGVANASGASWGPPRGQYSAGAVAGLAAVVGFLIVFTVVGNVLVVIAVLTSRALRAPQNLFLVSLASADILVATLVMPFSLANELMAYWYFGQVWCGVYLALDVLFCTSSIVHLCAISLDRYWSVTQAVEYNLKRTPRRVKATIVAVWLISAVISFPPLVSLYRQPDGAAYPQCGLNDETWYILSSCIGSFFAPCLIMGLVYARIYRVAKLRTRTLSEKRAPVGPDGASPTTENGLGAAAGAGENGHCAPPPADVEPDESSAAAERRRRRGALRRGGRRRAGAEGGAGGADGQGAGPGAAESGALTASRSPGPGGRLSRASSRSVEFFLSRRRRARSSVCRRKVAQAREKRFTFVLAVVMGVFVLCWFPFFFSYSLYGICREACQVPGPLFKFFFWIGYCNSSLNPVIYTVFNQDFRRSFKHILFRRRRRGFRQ
As to the kind of experiment: Agonist activity at human Alpha-2C adrenoceptor expressed in CHO cells assessed as induction of extracellular acidification by microphysiometry. The class given is functional, cell-based. The gist of the method: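 Cytosensor microphysiometry on CHO cells stably expressing one human α2-AR subtype, seeded at 3 × 10⁵ cells/cup and grown 24 h at 37 °C. Cells were perfused with bicarbonate-free DMEM and exposed to agonist for 4 min, with 30 min washes between exposures. The read-out is the change in acidification rate: peak after agonist minus the mean of three prior readings. Mean ± SEM, 3–6 experiments.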

Series [4] relates to Mus musculus. As to the kind of experiment: Reduction in morphine dependence expression in CD1 mouse assessed as decrease in expression of naloxone-precipitated withdrawal syndrome at 0.05 mg/kg, ip administered as single dose […] on test day post morphine challenge […]. The class given is functional, organism-based. More on the design: dose 0.05 mg/kg.

Series [5] concerns Mus musculus. Description: Reduction in morphine tolerance acquisition in CD1 mouse assessed as morphine analgesic effect incidence at 0.05 mg/kg, ip administered as single dose 15 mins before last morphine dosing on test day post morphine challenge by radiant heat tail flick test. The series is classed as functional. More on the design: scale not given: the % may be the effect or the level left. The gist of the method:
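Tolerance was induced in male CD-1 mice with morphine 10 mg/kg sc twice daily at 12 h intervals for 5 days. On day 5, test agent 0.05 mg/kg ip was given once, 15 min before the last morphine injection. Tail-flick antinociception was read 30 min after that injection and expressed as %MPE, with day 1 vs day 5 compared.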

The target in series [6] is T3, Alpha-2A adrenergic receptor (Homo sapiens) (UniProt P08913).
T3 sequence (whole entry): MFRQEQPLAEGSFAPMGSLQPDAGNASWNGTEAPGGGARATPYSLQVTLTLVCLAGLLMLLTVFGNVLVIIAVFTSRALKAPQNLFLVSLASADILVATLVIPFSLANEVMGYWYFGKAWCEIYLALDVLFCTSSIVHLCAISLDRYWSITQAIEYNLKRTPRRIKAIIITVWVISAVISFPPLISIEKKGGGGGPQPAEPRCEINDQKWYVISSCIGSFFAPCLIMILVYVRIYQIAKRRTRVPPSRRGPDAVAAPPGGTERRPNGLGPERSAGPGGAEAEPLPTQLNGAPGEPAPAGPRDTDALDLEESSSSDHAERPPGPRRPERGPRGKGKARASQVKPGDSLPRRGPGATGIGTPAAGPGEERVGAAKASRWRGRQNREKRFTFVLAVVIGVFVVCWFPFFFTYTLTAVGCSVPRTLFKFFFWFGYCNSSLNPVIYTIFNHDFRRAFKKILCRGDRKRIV
As to the kind of experiment: Antagonist activity at human alpha2A adrenoceptor expressed in CHO cells assessed as effect on agonist-induced extracellular acidification by microphysiometry. The class given is functional, cell-based. In outline:
(§2)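 CHO cells stably expressing one human α2-AR subtype were run on the Cytosensor microphysiometer with bicarbonate-free DMEM perfusion. […] Kb = M/(concentration ratio − 1), where the ratio is EC50 with antagonist over EC50 without. Reported as pKb, mean ± SEM of 3–6 experiments.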

The subject of series [7] is Mus musculus. Description: Reduction in morphine tolerance acquisition in CD1 mouse assessed as morphine analgesic effect incidence at 0.05 mg/kg, ip bid administered 15 mins before last morphine dosing by radiant heat tail flick test. The series is classed as functional, organism-based. More on the design: dose 0.05 mg/kg.
Series [8] deals with Mus musculus. As to the kind of experiment: Toxicity in CD1 mouse assessed as effect on sleep duration at 0.05 mg/kg, ip by pentobarbital sodium induced sleep time assay. The series is classed as organism-based. More on the design: dose 0.05 mg/kg, route intraperitoneal. Conditions: in vivo. In outline: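 Male CD-1 mice (n = 10 per group) were given test agent 0.05 mg/kg or vehicle, then sodium pentobarbital 50 mg/kg ip 15 min later. Sleep duration, the time from loss to regain of the righting reflex, was recorded in seconds. Mean ± SEM.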

For series [9], the system named is Mus musculus. Description: Reduction in morphine dependence expression in CD1 mouse assessed as decrease in expression of naloxone-precipitated withdrawal syndrome at 0.05 mg/kg, ip bid administered 15 mins before last morphine dosing […]. More on the design: dose 0.05 mg/kg. The class given is functional, organism-based. In outline:
(§3)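 In male CD-1 mice, morphine 10 mg/kg sc was given twice daily at 12 h intervals for 6 days, with test agent 0.05 mg/kg ip 15 min before each morphine dose. Jumping was counted, and somatic signs were scored as the sum of rearing, forepaw tremor and teeth chatter. Blind observers; mean ± SEM.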

For series [10], the target named is T4, Alpha-2C adrenergic receptor (Homo sapiens) (UniProt P18825).
T4 sequence (whole entry): T2 sequence (P18825 whole entry)
Description: Agonist activity at human Alpha-2C adrenoceptor expressed in CHO cells assessed as induction of extracellular acidification by microphysiometry relative to (-)noradrenaline. The series is classed as functional, cell-based. In outline:
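Cytosensor microphysiometry on CHO cells stably expressing one human α2-AR subtype, seeded at 3 × 10⁵ cells/cup and grown 24 h at 37 °C. Cells were perfused with bicarbonate-free DMEM and exposed to agonist for 4 min, with 30 min washes between exposures. The read-out is the change in acidification rate: peak after agonist minus the mean of three prior readings. […] Mean ± SEM, 3–6 experiments.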

In series [11] the test system is Mus musculus. Description: Enhancement of morphine-induced analgesic effect in CD1 mouse at 0.05 mg/kg, ip administered 15 mins before morphine dosing measured 30 to 240 mins post morphine challenge by radiant heat tail flick test. The series is classed as functional, organism-based. More on the design: dose 0.05 mg/kg. In outline: (§4)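 Male CD-1 mice (25–35 g) received test agent 0.05 mg/kg ip or vehicle 15 min before morphine 5 mg/kg sc. Radiant-heat tail-flick to the lower third of the tail; baseline latency (2–3 s) is the mean of two trials. Latencies were read at 30, 60, 90, 120 and 240 min and expressed as %MPE. 7–8 mice per group, mean ± SEM.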

In series [12] the target is T2, Alpha-2C adrenergic receptor. As to the kind of experiment: Displacement of [3H]RX821002 from human Alpha-2C adrenoceptor expressed in CHO cells. The class given is cell-based. The gist of the method:
as §1

For series [13], the system named is Mus musculus. Description: Enhancement of morphine-induced analgesic effect in CD1 mouse at 0.05 mg/kg, ip administered 15 mins before morphine dosing measured 30 to 240 mins post morphine challenge in presence of Alpha-2C adrenergic receptor antagonist yohimbine by radiant heat tail flick test. The series is classed as functional, organism-based. More on the design: dose 0.05 mg/kg. The gist of the method:
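Male CD-1 mice got yohimbine 1.250 mg/kg ip 15 min before test agent (0.05 mg/kg ip). Test agent was given 15 min before morphine 5 mg/kg sc. Radiant-heat tail-flick latency was read 30–240 min after morphine and expressed as %MPE.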

Series [14] relates to Mus musculus. Description: Analgesic effect in CD1 mouse at 0.05 mg/kg, ip by radiant heat tail flick test. The series is classed as functional, organism-based. More on the design: dose 0.05 mg/kg. The gist of the method: as §4
The target of series [15] is T5, Alpha-2B adrenergic receptor (Homo sapiens) (UniProt P18089).
T5 sequence (whole entry): T1 sequence (P18089 whole entry)
As to conditions: CHO.

The subject of series [16] is Mus musculus. As to the kind of experiment: Reduction in morphine dependence expression in CD1 mouse assessed as decrease in frequency of jumping at 0.05 mg/kg, ip bid administered 15 mins before last morphine dosing […]. The class given is functional. More on the design: scale not given: the % may be the effect or the level left. Conditions: route intraperitoneal. The gist of the method:
as §3

Series [17] has as its system Mus musculus. Description: Reduction in morphine dependence expression in CD1 mouse assessed as decrease in somatic signs at 0.05 mg/kg, ip bid administered 15 mins before last morphine dosing […]. The series is classed as functional. More on the design: scale not given: the % may be the effect or the level left. As to conditions: route intraperitoneal. In outline: as §3

The target of series [18] is T4, Alpha-2C adrenergic receptor (Homo sapiens). As to the kind of experiment: Antagonist activity at human Alpha-2C adrenoceptor expressed in CHO cells assessed as effect on agonist-induced extracellular acidification by microphysiometry. The series is classed as functional, cell-based. In outline:
as §2

The target of series [19] is T5, Alpha-2B adrenergic receptor (Homo sapiens). Description: Antagonist activity at human alpha2B adrenoceptor expressed in CHO cells assessed as effect on agonist-induced extracellular acidification by microphysiometry. The class given is functional, cell-based. The gist of the method: as §2

Activity calls are given as the source filed them. The calls are words filed in the database; no cut-off is given here.

As for `C=CCc1ccccc1O[C@@H](C)C1=NCCN1`, the 50% effective concentration (EC50) in series [1] was 1000 nM; in series [3], 25.1 nM. Besides, the Ki is 398 nM in series [2] and 70.8 nM in series [12]. Moreover, the result in the series with Mus musculus [4], in the series with Mus musculus [7], in the series on Mus musculus [9] and in the series with Mus musculus [11] was Active. For the same compound, the figures for the Activity in the series on Mus musculus [5] (route intraperitoneal) and in the series on Mus musculus [8] were 22% and “Non-toxic”, respectively. In addition, the negative-log Kb (pKb) in [6] was determined as 7.8. Also, the Intrinsic activity in series [10] worked out at 0.9. For the same compound, the result in the series on Mus musculus [13] and in the series with Mus musculus [14] was inactive.
Regarding `C=CCc1ccccc1OC(C)C1=NCCN1` (racemic) [ALLYPHENYLINE], the Activity in the series with Mus musculus [5] (route intraperitoneal) is given as 22%; in the series on Mus musculus [16] it was 80%; in the series on Mus musculus [17], 40%. For the same compound, in series [6], the negative logarithm of the Kb (pKb) was 7.4. Further, the result with Mus musculus [7] and in the series on Mus musculus [9] was Active. In addition, the pEC50 entry in series [15] was “inactive”. The Intrinsic activity in [10] came out at 0.9.
`CC(Oc1ccccc1)C1=NCCN1` (racemic): the pKb in [6] turned out to be 7.01; in series [18] it was 6.85; in series [19], 6.2.
Take `C=CCc1ccccc1O[C@H](C)C1=NCCN1`: the Ki in [2] was 562 nM; in series [12] it was 178 nM. Moreover, the EC50 in [3] is 186 nM. Also, the outcome in the series with Mus musculus [4], in the series with Mus musculus [7], in the series on Mus musculus [9] and with Mus musculus [11] was Active. The outcome in the series with Mus musculus [5], with Mus musculus [13] and with Mus musculus [14] was inactive. In series [6], the pKb was 7.4. Also, the pEC50 entry in series [15] is “inactive”. Also, the Activity entry in the series with Mus musculus [8] is “Non-toxic”. In addition, in series [10], the Intrinsic activity stood at 0.5.
